Only some compounds are listed: those with a hit (about 0.89% of all), similar ones and a draw of the others.
ABCB6 inh MLPCN: blocks the human ABCB6 transporter | 0.19% of 360,000 active | K562-ABCB6 porphyrin accumulation, flow cytometry, 1 h; active compounds read low | AID 602162 | fluorescence ratio to DMSO, % at 10 µM | Q9NP58;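 active = fluorescence ratio to DMSO below 75%, the collection mean minus 3 SD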;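 also: signal is porphyrin accumulated inside mitochondria; lower ratio means ABCB6 inhibition with less porphyrin fluorescence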
PG9 Ab binder: binds the HIV-1 gp120 antibody PG9. TR-FRET gp120-PG9 antibody binding. inhibition, % at 6.7 µM. 0.43% of 360,000 active. AID 624416; in the data active = inhibition above about 8.5%
Arr AP2 block: human beta-arrestin and AP2 interaction inhibition; FITC-arrestin peptide / GST-AP2 beads, flow cytometry; AP2 beta2 appendage carries R879A mutation; inhibition, % at 10 µM; 0.31% of 340,000 active; AID 504490;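 active = inhibition above a set limit, near 3 SD of compounds lacking own fluorescence, cut at about 54% in these data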
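Measured by: flow cytometry, FL1 (488/535 nm); Material: AP2 appendage R879A on GSH beads; Evaluation: percent response; Timing: pre-incubation 12 min, peptide binding 1 h, room temperature; Also added: 50 nM FITC-arrestin peptide; Medium: PBS with 0.05% Tween 20 and 0.1% BSA.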
iPSC survival up: enhancers of human iPSC single-cell survival | 0.044% of 360,000 active | hiPSC single-cell survival, ATPlite luminescence; 100% = ROCK inhibitor wells, 0% = DMSO | survival enhancement, % at 20 µM; in the data active = survival enhancement above about 18%;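 also: cells exposed to compounds for 16 hours before the ATP read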
Arr-AP2 CP1: blocks beta-arrestin peptide binding to human AP2; AID 504908; GST-AP2 beads, FITC arrestin peptide binding, flow cytometry; GST-fused beta2-adaptin appendage, R879A mutant; shares compounds with Arr AP2 block; 2% of 1,300 active; inhibition, % at 10 µM;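 active = inhibition above a set limit, roughly 3 SD of non-fluorescent compound noise, cut at about 38% in these data; inactive = inhibition at or below that limit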;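 also: loss of bead fluorescence from 50 nM FITC arrestin peptide bound to appendage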
Target sequence (P63010 whole entry, looked up, the tested form may be a part, one chain of several): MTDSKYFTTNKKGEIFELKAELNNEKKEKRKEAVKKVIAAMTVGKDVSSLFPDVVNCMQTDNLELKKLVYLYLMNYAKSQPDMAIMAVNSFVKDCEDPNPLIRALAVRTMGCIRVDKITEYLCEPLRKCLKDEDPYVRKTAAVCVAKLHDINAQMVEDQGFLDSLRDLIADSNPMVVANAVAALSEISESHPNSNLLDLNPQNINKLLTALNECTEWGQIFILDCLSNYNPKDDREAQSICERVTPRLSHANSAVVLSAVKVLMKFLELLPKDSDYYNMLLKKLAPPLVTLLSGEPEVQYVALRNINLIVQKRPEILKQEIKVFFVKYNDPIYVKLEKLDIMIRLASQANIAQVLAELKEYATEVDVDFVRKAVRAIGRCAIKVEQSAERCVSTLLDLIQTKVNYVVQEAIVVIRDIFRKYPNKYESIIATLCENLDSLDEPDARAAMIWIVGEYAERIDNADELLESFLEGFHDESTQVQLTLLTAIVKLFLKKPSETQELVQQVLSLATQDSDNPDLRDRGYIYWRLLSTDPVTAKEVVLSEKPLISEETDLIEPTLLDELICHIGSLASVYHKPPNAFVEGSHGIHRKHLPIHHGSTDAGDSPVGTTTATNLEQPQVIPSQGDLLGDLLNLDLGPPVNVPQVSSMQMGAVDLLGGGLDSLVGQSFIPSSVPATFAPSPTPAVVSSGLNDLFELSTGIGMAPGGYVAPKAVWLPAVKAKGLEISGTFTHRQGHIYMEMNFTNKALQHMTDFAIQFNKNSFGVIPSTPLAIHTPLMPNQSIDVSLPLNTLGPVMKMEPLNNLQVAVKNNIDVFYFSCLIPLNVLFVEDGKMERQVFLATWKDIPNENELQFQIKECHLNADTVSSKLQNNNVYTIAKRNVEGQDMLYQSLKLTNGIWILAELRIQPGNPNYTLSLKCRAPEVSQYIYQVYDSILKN
GST GSH counter: counter-screen for beta-arrestin AP2 inhibitors: GST-GSH bead binding | shares compounds with Arr AP2 block | GST-fluorescein binding to GSH beads, fluorescence | inhibition, % at 10 µM | 2% of 1,300 active | AID 588338;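 active = inhibition above 50%, about 3 SD of the inhibition seen with non-fluorescent compounds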;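 also: fluorescein maleimide labelled GST captured on 4 micron glutathione beads; higher means more loss of bead fluorescence from quenching or blocked binding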
Large screens that a line does not name were inactive (follow-up assays come after a bar, where shown).

O=C(N[C@H](Cc1ccccc1)C(=O)N1CCN(c2ncccn2)CC1)[C@H]1O[C@@H](n2ccc(=O)[nH]c2=O)[C@H](O)[C@@H]1O	none (no result: ABCB6 inh MLPCN, Arr AP2 block, iPSC survival up)
CC(=O)NNC(=O)c1cc2c3ccccc3n(C)c2s1	none
Cc1cc(C(=O)COc2ccc3ccc(=O)oc3c2)c(C)n1Cc1cccs1	Arr AP2 block 94 | Arr-AP2 CP1 inactive | GST GSH counter inactive
CCCC#C/C(CCC)=C1\c2ccccc2C(=O)N1c1ccccc1	none (no result: ABCB6 inh MLPCN, Arr AP2 block, iPSC survival up)
CCn1c(SCc2ccc(Cl)cc2)nc2nc3c(cc2c1=O)CCCC3	none
COC(=O)c1nc(-c2ccc(C)cc2)oc1N(C)C	Arr AP2 block 59 | Arr-AP2 CP1 inactive | GST GSH counter inactive
COc1cc(OC)cc(C(=O)N[C@H](C(=O)Nc2nc(-c3cc(OC)ccc3OC)cs2)C(C)C)c1	Arr AP2 block 58 | Arr-AP2 CP1 inactive | GST GSH counter inactive
Cc1cc(Oc2cccc3c2S(=O)(=O)N(C2CCCC2)CC(COCc2ccccc2)O3)cc(C)c1C (stereo not given)	Arr AP2 block 57 | Arr-AP2 CP1 inactive | GST GSH counter inactive
Cc1cc(NC(=O)c2ccccc2)n(-c2nc3ccccc3[nH]2)n1	none | Arr-AP2 CP1 inactive | GST GSH counter inactive
COc1ccc(CC(=O)N(CCC2=CCCCC2)c2c(N)n(Cc3ccccc3)c(=O)[nH]c2=O)cc1	none (no result: Arr AP2 block)
CCc1ccc(N2CC(C(=O)OCc3csc(CC(=O)Nc4ccccc4C)n3)CC2=O)cc1 (stereo not given)	Arr AP2 block 62 | Arr-AP2 CP1 inactive | GST GSH counter inactive
COC(=O)CNC(=O)C12CC3(C)CC(C)(CC(C)(C3)C1)C2	Arr AP2 block 59 | Arr-AP2 CP1 inactive | GST GSH counter inactive
C[C@@H]1OC(C2CCCCC2)N(C)[C@H]2C[C@H]3c4[nH]c5c(-c6ccccc6)cccc5c4CCN3C(=O)[C@@H]12 (stereo not given in full)	none (no result: ABCB6 inh MLPCN, Arr AP2 block, iPSC survival up)
COc1cc2c(cc1NC(=O)CSc1ccccc1)oc1ccccc12	none | Arr-AP2 CP1 inactive | GST GSH counter inactive
CC(C)c1[nH]nc2c1C(c1ccc3c(c1)OCO3)NC2=O (stereo not given)	none (no result: ABCB6 inh MLPCN, Arr AP2 block, iPSC survival up)
COc1ccc(CN2CCN(C(=O)c3ccc(S(=O)(=O)NCc4ccco4)cc3)CC2)cc1F	none | Arr-AP2 CP1 inactive | GST GSH counter inactive
COc1ccc(S(=O)(=O)N2CCCCCC2)cc1NC(=O)c1ccccc1	none
C[C@H](CO)N1C[C@H](C)[C@@H](CN(C)C(=O)c2ccncc2)OCc2cn(nn2)CCCC1=O	none (no result: ABCB6 inh MLPCN, Arr AP2 block, iPSC survival up)
COc1cccc(C(=O)N[C@H](C(=O)N2CCC[C@H]2C(=O)NC2CCCC2)c2ccccc2)c1	none (no result: ABCB6 inh MLPCN, Arr AP2 block, iPSC survival up)
CCN(CC)c1ccc(Nc2nc(N3CCOCC3)c3ccccc3n2)cc1	Arr AP2 block 59.1 | Arr-AP2 CP1 inactive | GST GSH counter inactive
Cn1c(=Nc2ccccc2)sc2ccccc21	none
Cc1ccc(-n2nc3c(c2NC(=O)c2cc4ccccc4o2)CS(=O)(=O)C3)cc1	Arr AP2 block 57 | Arr-AP2 CP1 inactive | GST GSH counter inactive
CN(C(=O)COC(=O)C1CSC2(C)CCC(=O)N12)c1ccccc1 (stereo not given)	none | Arr-AP2 CP1 inactive | GST GSH counter inactive
Cc1cc(C)nc(NC(=NCCc2c[nH]c3ccccc23)NC(=O)c2ccco2)n1	Arr AP2 block 83 | Arr-AP2 CP1 inactive | GST GSH counter inactive
Cc1ccc(S(=O)(=O)N2CCCCC2)cc1NC(=O)c1ccncc1	none | Arr-AP2 CP1 inactive | GST GSH counter inactive
CCC(=O)NC1=C(Cl)C(=O)C(NC(=O)CC)=C(Cl)C1=O	Arr AP2 block 66 | Arr-AP2 CP1 61 | GST GSH counter inactive
CC(C)N(C(=O)[C@H]1CC(CC(=O)NCCCn2ccnc2)C(=O)N2CCc3c([nH]c4ccccc34)[C@]12C)C(C)C (stereo not given in full)	none
COc1cc2c(cc1NC(=O)/C=C/c1ccccc1)oc1ccccc12	none
O=C(NCc1ccccc1)[C@@H]1CCCN1C(=O)[C@H]1CCCN1C(=O)c1ccc(F)cc1F	none (no result: ABCB6 inh MLPCN, Arr AP2 block, iPSC survival up)
CC(C)Cn1c(N)c(C(=O)COC(=O)c2ccc(Cl)cc2)c(=O)n(C)c1=O	none
CCOC(=O)C1=C(COC(=O)CCOc2ccc(C)cc2)NC(=O)NC1C (stereo not given)	none | Arr-AP2 CP1 inactive | GST GSH counter inactive
CCCc1ccccc1OCCNC(=O)c1cc(=O)n(C)c(=O)n1C	Arr AP2 block 60 | Arr-AP2 CP1 inactive | GST GSH counter inactive
COc1cc2c(cc1NC(=O)Nc1cccc(C)c1)oc1ccccc12	none | Arr-AP2 CP1 inactive | GST GSH counter inactive
CC(C)C[C@@H]1COc2cc(N3CCCC3)ccc2S(=O)(=O)N1	none (no result: ABCB6 inh MLPCN, Arr AP2 block, iPSC survival up)
COc1ccc(S(=O)(=O)N2CCOCC2)cc1NC(=O)c1ccc(=O)[nH]c1	none | Arr-AP2 CP1 inactive | GST GSH counter inactive
O=C(CSc1nc(-c2ccccc2)cc(C(F)(F)F)n1)NCc1cccs1	none
COc1cc(C(=O)OCc2ccccc2C#N)ccc1OCC(=O)N1CCOCC1	none
Brc1ccc(N2O[C@H]3C=C[C@@H]2C3)nc1	none (no result: ABCB6 inh MLPCN, Arr AP2 block, iPSC survival up)
Cn1c2ccccc2c2ccc3c(c21)C(=O)C=CC3=O	Arr AP2 block 70 | Arr-AP2 CP1 55 | GST GSH counter inactive
Cc1ccc(C(=O)Nc2ccc3ccccc3c2)cc1	none (no result: Arr AP2 block)
COc1cc2c(cc1NC(=O)C(C)Sc1ccc(NC(C)=O)cc1)oc1ccccc12 (stereo not given)	none | Arr-AP2 CP1 inactive | GST GSH counter inactive
O=C(c1ccco1)N1CCN(S(=O)(=O)c2ccc3c(c2)OCCO3)CC1	Arr AP2 block 96 | Arr-AP2 CP1 inactive | GST GSH counter inactive
CC(C)Cn1c(N)c(C(=O)COC(=O)c2ccncc2)c(=O)n(C)c1=O	none | Arr-AP2 CP1 inactive | GST GSH counter inactive
Cc1ccc(N(CCC#N)C(=O)COC(=O)C2=COCCO2)cc1	none
COc1ccc(S(=O)(=O)NC(Cc2ccccc2)C(=O)O)cc1 (stereo not given)	none
O=C1C=CC(=O)c2c(O)c(N3CCN(CCOCCO)CC3)c(Br)c(O)c21	Arr AP2 block 69 | Arr-AP2 CP1 52 | GST GSH counter inactive
CCn1c(=O)n(CC(=O)Nc2cccc(OC)c2)c(=O)c2ccccc21	none | Arr-AP2 CP1 inactive | GST GSH counter inactive
CC1CCN(C(=O)c2ncn3c2C(=O)NC[C@@H]3C)CC1	none (no result: ABCB6 inh MLPCN, Arr AP2 block, iPSC survival up)
Cc1ccc(S(=O)(=O)c2c(C)cc(C)nc2N2CCCCC2)cc1	Arr AP2 block 70 | Arr-AP2 CP1 inactive | GST GSH counter inactive
CCN(CC)c1ccc(-c2sc(Nc3ccccc3)n[n+]2-c2ccc(F)cc2)cc1	none
CC1Cc2ccccc2N1S(=O)(=O)c1cccc(C(=O)Nc2cccnc2)c1 (stereo not given)	none
Cc1nn(C)c(Cl)c1/C=N/OC(=O)c1ccccc1	none
